The values that follow come from article PMC4774891 (Pharmaceutical research, 2015).

Usually AUC(0-inf) stands for the area under the concentration-time curve extrapolated to infinity. Low readings indicate less exposure, high ones more exposure. As a reminder, the Cmax is the maximum level reached in the sampled fluid or tissue. In general, MRT refers to a mean duration of stay, worked out from the concentration-time curve. Broadly, the Tmax is the time from dosing to the highest level. One may read the half-life as how long it takes for the measured level to halve. Lower therefore signals fast loss. For orientation: Papp A→B means the apparent permeability from the apical to the basolateral side of a cell layer. Lower therefore signals poor permeation.

Data set [1] deals with Caco-2 cell monolayers.
Data set [2] relates to VEGF. The experiment in a line: VEGF estimation by ELISA in serum and tumor lysates. It counts as in vivo, Nu/nu mice.
The nature of data set [3]: In vitro drug release. In kind it is physicochemical. The following applies: PBS 1% Volpo pH 6.8, 37°C. An outline of the steps:
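Equal drug amounts (free drug, spray-dried formulation, or physical mixture) suspended in 500 ml PBS with 1% Volpo, pH 6.8. USP type II paddle, 50 rpm, 37±0.5°C, followed over 48 h.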

A short description of data set [4]: Oral pharmacokinetic study. In kind it is in vivo, Sprague Dawley rats. The following applies: rat.
Data set [5] concerns A431 tumors. The experiment in a line: IHC analysis of A431 tumors. The following applies: untreated control 34.00±6.26. It counts as in vivo, Nu/nu mice.
The conditions of data set [6]: free drug; cited from earlier work.
Data set [7] deals with A431 epidermoid carcinoma subcutaneous xenograft. The experiment in a line: Anticancer study in A431 subcutaneous xenograft model. It counts as in vivo, Nu/nu mice. The following applies: 50 mg/kg daily orally, 4 weeks; vehicle control 6663.01 ±1113.23.
The nature of data set [8]: Chronic toxicity. In kind it is in vivo. The following applies: 4 weeks daily oral.
The nature of data set [9]: Caco-2 permeability study. The following applies: human, Caco-2, pH 5.8. (Caco-2 cells form a polarised layer with tight junctions and transporters.)
The mark [10] stands for this setting: Sprague Dawley, plasma, po, 50 mg/kg.

Bounds are passed on as bounds.

As to lucifer yellow, the “average permeability (paracellular control)” value in data set [1] was < 0.15 ×10⁻⁶ cm/s.

In the case of `COc1cc2ncnc(Nc3ccc(F)c(Cl)c3)c2cc1OCCCN1CCOCC1` [Gef free drug, Gefitinib], the “VEGF level in serum” value in [2] (serum, control 572.90±38.51) is 336.40 ± 55.84 pg/mL. Further, the “VEGF level in tumor lysates” value in data set [2] (tumor lysates, control 355.35± 49.93) is given as 175.65±25.76 pg/mg protein. Besides, the “drug released after 48 h” value in [3] amounted to 16%. Moreover, in data set [4] (50 mg/kg orally), the CL is 1.9 ± 0.0408 mL/day/kg, the Vss was determined as 0.00045 ± 0.00022 L/kg and the “maximum plasma concentration (approximate molar)” value was “approximately 0.55 μM”. In [4] (setting [10]), the AUC(0-inf) was 1340 ± 244 ng·h/mL, the peak level (Cmax) was 248 ± 89.5 ng/mL, the mean residence time (MRT) is 8.85 ± 1.83 h and the time to peak (Tmax) amounted to 1.25 ± 0.25 h. Also, the half-life in [4] (setting [10]) was 7.46 ± 1.75 h. Also, the “cleaved caspase 3 positive apoptotic cells/field” value in data set [5] was 145.33±28.44 cells/field. Besides, the aqueous solubility entry in data set [6] is “less than 1 mg/ml”. Also, in [7], the final tumor volume was determined as 3534.49±896.16 mm^3. Besides, the body weight change result in [8] is given as “no change in the body weights”. This compound also yielded a Papp A→B at 120 min, 100 μM in data set [9] of 0.34 ± 0.09 ×10⁻⁶ cm/s.
